Compound activity from PubChem.
NPY Y1 blocker: NPY-Y1 (human) receptor antagonism. hit rate 1% among 200,000. inhibition, % at 3.6 µM. HEK293-CNG Y1 cells, membrane potential fluorescence; NPY at EC95, then isoproterenol;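 active means inhibition above the campaign mean inhibition of all tested compounds plus 3 SD, cut at about 20% in these data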
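Material: HEK293 cells co-expressing NPY Y1 receptor and cyclic-nucleotide gated channel. Timing: compound incubation 1 h at room temperature, readout 45 min post-stimulation. Signal: fluorescence, membrane potential probe.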
Wee1 degr inh: inhibitors of human Wee1 degradation; hit rate 1.2% among 220,000; reporter increase, % at 5 µM; HeLa Luc-Wee1K328M stability, luciferase luminescence; 100% = proteasome inhibitor MG132 effect; P30291;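 active means activation above the mean of all tested compounds plus 3 SD, set per screening run, cut at about 8.8% in these data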;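 further: cells exposed to compound for 20 h before luminescence read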
Target sequence (P30291 whole entry K328M): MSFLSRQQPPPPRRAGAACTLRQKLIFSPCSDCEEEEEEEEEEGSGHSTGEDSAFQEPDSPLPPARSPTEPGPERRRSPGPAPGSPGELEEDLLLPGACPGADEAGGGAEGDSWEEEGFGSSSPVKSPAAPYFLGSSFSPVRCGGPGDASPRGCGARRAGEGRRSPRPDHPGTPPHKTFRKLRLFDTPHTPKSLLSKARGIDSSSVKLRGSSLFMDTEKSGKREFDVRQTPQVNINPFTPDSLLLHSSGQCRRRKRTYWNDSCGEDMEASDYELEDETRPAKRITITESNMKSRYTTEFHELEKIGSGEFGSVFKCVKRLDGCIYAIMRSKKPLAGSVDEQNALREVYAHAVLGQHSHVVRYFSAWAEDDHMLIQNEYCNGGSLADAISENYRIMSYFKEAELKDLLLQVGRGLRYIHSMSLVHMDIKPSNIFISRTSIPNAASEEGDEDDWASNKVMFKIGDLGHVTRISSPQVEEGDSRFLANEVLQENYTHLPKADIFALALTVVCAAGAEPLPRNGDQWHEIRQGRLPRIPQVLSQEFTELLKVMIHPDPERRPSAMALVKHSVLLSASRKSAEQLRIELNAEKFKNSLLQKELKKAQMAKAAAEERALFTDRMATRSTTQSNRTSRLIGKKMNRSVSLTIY
NPY-Y1 PAM-ag: potentiators or agonists of human neuropeptide Y receptor Y1; P25929; NPY-Y1 expressing cells, potentiator/agonist activation; activation, % at 3.6 µM; hit rate 0.37% among 220,000; AID 1304; in the data active means activation above about 33%, passing the limit was not always enough;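 further: cells stimulated with NPY at EC10 then isoproterenol at EC100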
Hsp70 act: Hsp70 transcriptional activation, primary screen; HeLa Hsp70 promoter luciferase reporter, luminescence; scaled: vehicle 0, proteasome-inhibitor control 100%; activation, % at 10 µM; hit rate 0.04% among 200,000; AID 1203;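 active means activation above the mean across all tested compounds plus 3 SD, cutoff set per campaign, cut at about 5.5% in these data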
NPY-Y2 antag: NPY-Y2 (human) receptor antagonism; NPY-Y2 expressing cells, antagonist mode; inhibition, % at 2.7 µM; hit rate 0.99% among 140,000; AID 793; in the data active means inhibition above about 17%
NPY2 pot ag: potentiators or agonists of human neuropeptide Y receptor Y2 | hit rate 0.45% among 220,000 | activation, % at 3.6 µM | P49146 | cells expressing NPY-Y2, potentiator/agonist read-out; in the data active means activation above about 27%;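 further: cells stimulated with NPY near EC25 plus isoproterenol at EC100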
NPY-Y1 antag ct: antagonizes human NPY-Y1, counter-screen to NPY-Y2 antagonists; shares compounds with NPY-Y2 antag; cell-based NPY-Y1 antagonism counterscreen; hit rate 19% among 710; inhibition, % at 3.6 µM; AID 1256; in the data active means inhibition above about 20%;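 further: cells challenged with NPY then isoproterenol with cAMP sensed through a CNG channel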
NPY2 antag conf: human NPY-Y2 antagonism, confirmation; shares compounds with NPY-Y2 antag; HEK293 NPY-Y2 CNG channel, membrane potential fluorescence; inhibition, % at 2.8 µM; hit rate 32% among 710; AID 1257;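 active means mean inhibition of triplicate wells above the hit cutoff set in the primary screen, cut at about 17% in these data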
Each line names hits and unclear results; the compound was inactive in the other large screens (follow-up assays come after a bar, where shown). This is a sample that favours compounds with a hit; in the whole collection about 3% have one here.

Cc1cc(C)nc(N/N=C/C2=C(N3CCOCC3)C(=C/c3ccccc3)/CC2)n1	NPY-Y2 antag 76 | NPY-Y1 antag ct 56 | NPY2 antag conf 72
Cc1nc(-c2ccccc2)sc1C(=O)CSc1ccc(Cl)cc1	NPY-Y2 antag 20 | NPY-Y1 antag ct inactive | NPY2 antag conf 25
Cc1ccccc1OCCCSc1nc2ccccc2[nH]1	NPY-Y2 antag 17 | NPY-Y1 antag ct inactive | NPY2 antag conf inactive
CCN(CC)CCN(C)c1ccc(N2C(=O)C3CC=CCC3C2=O)cc1[N+](=O)[O-] (stereo not given)	none (no result: NPY-Y2 antag)
O=C(CCC(=O)N1CCc2ccccc21)N1CCc2ccccc21	none
COc1cccc(C2c3c(oc4ccccc4c3=O)C(=O)N2CCCN2CCOCC2)c1 (stereo not given)	none
C#CC(C)(CC)NC(=O)Cn1nnc(-c2cccc(C(F)(F)F)c2)n1 (stereo not given)	none (no result: NPY-Y2 antag)
Cc1ccc(CN2CCNC2=O)cc1	none
CCCCN1C2=NCCCN2c2cc(C)c(C)cc21	NPY-Y2 antag 22 | NPY-Y1 antag ct inactive | NPY2 antag conf inactive
OCc1ccccc1OCCOc1ccc(Cl)c2cccnc12	none
Clc1cccc(CSc2nnc(-c3ccccn3)n2Cc2ccco2)c1	NPY-Y2 antag 20 | NPY-Y1 antag ct inactive | NPY2 antag conf inactive
N=c1c2c(-c3ccccc3)c(-c3ccccc3)n(Cc3ccco3)c2ncn1Cc1ccccc1	NPY-Y1 PAM-ag 56, NPY-Y2 antag 21, NPY2 pot ag 54 | NPY-Y1 antag ct inactive | NPY2 antag conf inactive
CCOc1ccc(C(C)C)cc1S(=O)(=O)n1ccnc1C	none (no result: NPY-Y2 antag)
O=C(Nc1cccc(S(=O)(=O)N2CCCCC2)c1)c1ccc2ccccc2n1	NPY-Y2 antag 20 | NPY-Y1 antag ct inactive | NPY2 antag conf inactive
O=C(CNc1ccc2c(c1)OCO2)N/N=C\c1ccccc1Cl	NPY-Y2 antag 40 | NPY-Y1 antag ct inactive | NPY2 antag conf inactive
O=[N+]([O-])c1ccc(-c2csc3[n+]2CCS3)cc1	NPY-Y2 antag 23 | NPY-Y1 antag ct inactive | NPY2 antag conf inactive
O=C(Nc1ccccc1)Nc1nnc(-c2ccccc2)o1	none
CCn1c(-c2cccn(Cc3ccc(Cl)cc3Cl)c2=O)n[nH]c1=S	none (no result: NPY-Y2 antag)
COc1ccc(-c2cc(C(=O)Nc3c(Cl)cc(Cl)cc3Cl)c3ccccc3n2)cc1OC	NPY-Y2 antag 79 | NPY-Y1 antag ct 152 | NPY2 antag conf 195
CC(C)Oc1ccc(/C=N/NC(=O)c2ccc(N(Cc3ccccc3)S(C)(=O)=O)cc2)cc1	none
OC(CCN1CCCCC1)(c1ccccc1)C1CCCCC1 (stereo not given)	NPY-Y2 antag 20 | NPY-Y1 antag ct inactive | NPY2 antag conf inactive
O=C(/C=C/c1ccc([N+](=O)[O-])cc1)N1CCN(c2ccccc2F)CC1	none
CC(C)P(=O)(c1cccc(C(=O)O)c1)C(C)C	none
COC(=O)c1ccc(OC)c(CSc2nnc(COc3ccccc3)o2)c1	NPY-Y2 antag 18 | NPY-Y1 antag ct inactive | NPY2 antag conf inactive
Cc1nc(C(=O)Nc2cccc(Cl)c2)nn1-c1cc(OC(C)C)c(Cl)cc1Cl	NPY-Y2 antag 17 | NPY-Y1 antag ct 20 | NPY2 antag conf inactive
O=C(c1cc(-c2cccs2)on1)N1CCc2ccccc2C1	NPY-Y2 antag 29 | NPY-Y1 antag ct inactive | NPY2 antag conf inactive
CCn1c(SCc2ccccc2Cl)nc2nc3c(cc2c1=O)CCCC3	NPY-Y2 antag 18 | NPY-Y1 antag ct inactive | NPY2 antag conf inactive
N#CCc1nn2c3c(cnc2c1C#N)C(=O)CCC3	none (no result: NPY-Y2 antag)
CN(C)S(=O)(=O)c1ccc(N2CCCC2)c(C(=O)NC(c2ccccc2)c2ccccc2)c1	NPY-Y2 antag 23 | NPY-Y1 antag ct inactive | NPY2 antag conf inactive
COc1ccc(Br)cc1CN(C)CC(=O)NCCc1ccccc1	none (no result: NPY-Y2 antag)
COc1ccc(-c2n[nH]c3c2C(c2ccc(OC)c(OC)c2)N(c2ccccc2)C3=O)cc1 (stereo not given)	NPY-Y2 antag 27 | NPY-Y1 antag ct inactive | NPY2 antag conf 38
COc1cc(OC)cc(-n2nnnc2SCC(=O)NCCc2ccc(OC)c(OC)c2)c1	none (no result: NPY-Y2 antag)
CCCCCC(=O)NC(=S)Nc1ccc(Br)cc1C	NPY-Y2 antag 20 | NPY-Y1 antag ct inactive | NPY2 antag conf 19
Cc1ccc(-c2cc(C(F)F)n3ncc(C(=O)N4CCN(c5ccccn5)CC4)c3n2)cc1	NPY-Y2 antag 20 | NPY-Y1 antag ct inactive | NPY2 antag conf inactive
CCOc1ccc(Oc2c(/C=N/NC(C)=O)c(C)nn2-c2ccccc2)cc1	NPY-Y2 antag 32 | NPY-Y1 antag ct inactive | NPY2 antag conf 31
COC(=O)c1ccc(OC)c(CSc2nnc(COc3ccc(Cl)cc3)o2)c1	NPY-Y2 antag 27 | NPY-Y1 antag ct 25 | NPY2 antag conf 19
Cc1ccc(N2C(=O)CSC2c2ccc3c(c2)OCO3)cc1 (stereo not given)	NPY-Y2 antag 18 | NPY-Y1 antag ct inactive | NPY2 antag conf inactive
CCC(C)(C)n1nnnc1C(c1ccc(C)cc1)N(Cc1ccco1)Cc1cccs1 (stereo not given)	NPY-Y2 antag 22 | NPY-Y1 antag ct inactive | NPY2 antag conf inactive
COc1ccc([N+](=O)[O-])cc1NC(=O)CN(C)S(=O)(=O)c1ccccc1	none (no result: NPY-Y2 antag)
Cc1cccc(CSC2=NCCN2C(=O)c2ccc(Br)o2)c1	NPY-Y2 antag 20 | NPY-Y1 antag ct inactive | NPY2 antag conf 31
c1ccc(-c2ccccc2OCCCN2CCCC2)cc1	none
CCn1c(C(C)NC(=O)c2cccs2)n[nH]c1=S (stereo not given)	NPY-Y2 antag 22 | NPY-Y1 antag ct inactive | NPY2 antag conf inactive
CCC(C)c1ccc(NC(=O)C2CCN(c3ncccn3)CC2)cc1 (stereo not given)	none
CCCCNC(=O)c1onc(CSc2ccc(F)c(F)c2)c1C(=O)O	NPY-Y2 antag 23 | NPY-Y1 antag ct inactive | NPY2 antag conf inactive
Cn1cc(NC(=O)Nc2ccc(C(F)(F)F)cc2)c(C(F)(F)F)n1	none (no result: NPY Y1 blocker, Hsp70 act, NPY-Y2 antag)
O=C(Nc1ccccc1N1CCOCC1)c1cc(-c2ccncc2)nc2ccccc12	none (no result: NPY-Y2 antag)
CC1CCCN(C(=O)CSc2nnc(-c3c[nH]c4ccccc34)o2)C1 (stereo not given)	NPY-Y2 antag 23 | NPY-Y1 antag ct inactive | NPY2 antag conf inactive
O=C(O)CCC(=O)NN1C(=O)c2ccccc2NC1c1ccc(F)cc1 (stereo not given)	none (no result: NPY Y1 blocker, Hsp70 act, NPY-Y2 antag)
